In series [1] the target is Mitogen-activated protein kinase 9 (Homo sapiens, UniProt P45984). Nature of the series: Inhibition of recombinant JNK2 after 60 mins by TR-FRET assay. A general note: Time-resolved FRET reads energy transfer from a long-lived donor to a nearby acceptor.
Series [2] deals with Mitogen-activated protein kinase 14 (Homo sapiens, UniProt Q16539). Nature of the series: Inhibition of recombinant p38alpha after 60 mins by TR-FRET assay.
The nature of series [3]: Metabolic stability in human liver microsomes assessed as compound remaining after 30 mins. In kind it is ADME, Microsome. The following applies: read-out: Stability. In outline: (§1)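 Test compound incubated with mouse or human liver microsomes for 30 min. Read-out is the percent of parent compound remaining at the end of the incubation.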
Background: Microsomes from liver hold many membrane-bound enzymes, among them those of drug oxidation.

The nature of series [4]: Metabolic stability in mouse liver microsomes assessed as compound remaining after 30 mins. The series is classed as ADME, Microsome. The conditions noted are these: read-out: Stability. In outline:
as §1

For another series, the system named is MDCK. The series is described as follows: Efflux ratio of permeability from […] side in MDCK cells expressing p-gp after 120 mins. In kind it is ADME, cell-based, Canis lupus familiaris. The conditions noted are these: dog, 2 h.
Series [5] deals with T1, Mitogen-activated protein kinase 1 (Homo sapiens, UniProt P28482). Nature of the series: Inhibition of recombinant Erk2 after 60 mins by TR-FRET assay.
The target of series [6] is T2, Mitogen-activated protein kinase 10 (Homo sapiens, UniProt P53779). The series is described as follows: Inhibition of recombinant JNK3 after 60 mins by TR-FRET assay.
Series [7] deals with Mitogen-activated protein kinase 8 (Homo sapiens, UniProt P45983). The series is described as follows: Inhibition of recombinant JNK1 after 60 mins by TR-FRET assay.
The subject of the next series is MDR1. The series is described as follows: Permeability from apical to basolateral side of MDCK cells expressing MDR1 after 120 mins. The following applies: dog, read-out: permeability. The series is classed as ADME, cell-based, Canis lupus familiaris.
A short description of series [8]: Solubility of compound in Hank's buffered salt solution. The series is classed as physicochemical.
For series [9], the target named is Tyrosine-protein kinase SYK (Homo sapiens) (UniProt P43405). The series is described as follows: Inhibition of SYK at 10 uM.
Series [10] deals with Rho-associated protein kinase 2 (Homo sapiens) (UniProt O75116). The series is described as follows: Inhibition of ROCK2 at 10 uM.
The target of series [11] is Protein kinase C beta type (Homo sapiens) (UniProt P05771). The series is described as follows: Inhibition of PRKCB1 at 10 uM.
Series [12] concerns the target T2, Mitogen-activated protein kinase 10. The conditions noted are these: 10 uM.
Series [13] deals with Serine/threonine-protein kinase PLK3 (Homo sapiens) (UniProt Q9H4B4). Nature of the series: Inhibition of PLK3 at 10 uM.
The target of series [14] is RAC-alpha serine/threonine-protein kinase (Homo sapiens) (UniProt P31749). The series is described as follows: Inhibition of AKT1 at 10 uM.
For series [15], the target named is Glycogen synthase kinase-3 beta (Homo sapiens) (UniProt P49841). The series is described as follows: Inhibition of GSK3-beta at 10 uM.
Series [16] concerns the target Cyclin-dependent kinase 1/cyclin B (Homo sapiens) (UniProt P06493+P14635+Q8WWL7+O95067). Nature of the series: Inhibition of CDK1/cyclin B at 10 uM. The series is classed as protein-complex assay.
Series [17] addresses Dual specificity protein kinase CLK1 (Homo sapiens) (UniProt P49759). The series is described as follows: Inhibition of CLK1 at 10 uM.
Series [18] deals with Calcium/calmodulin-dependent protein kinase type II subunit alpha (Homo sapiens) (UniProt Q9UQM7). The series is described as follows: Inhibition of CAMK2A at 10 uM.
The target of series [19] is Insulin receptor (Homo sapiens) (UniProt P06213). The series is described as follows: Inhibition of INSR at 10 uM.
Series [20] addresses Macrophage colony-stimulating factor 1 receptor (Homo sapiens) (UniProt P07333). The series is described as follows: Inhibition of CSF1R at 10 uM.
For series [21], the target named is Aurora kinase A (Homo sapiens) (UniProt O14965). The series is described as follows: Inhibition of AURKA at 10 uM.
The target of series [22] is Protein-tyrosine kinase 2-beta (Homo sapiens) (UniProt Q14289). Nature of the series: Inhibition of PTK2B at 10 uM.
For series [23], the target named is Serine/threonine-protein kinase 16 (Homo sapiens) (UniProt O75716). The series is described as follows: Inhibition of STK16 at 10 uM.
The target in series [24] is cAMP-dependent protein kinase catalytic subunit alpha (Homo sapiens) (UniProt P17612). Nature of the series: Inhibition of PRKACA at 10 uM.
Series [25] deals with Serine/threonine-protein kinase Chk1 (Homo sapiens) (UniProt O14757). Nature of the series: Inhibition of CHEK1 at 10 uM.
Series [26] addresses Dual specificity tyrosine-phosphorylation-regulated kinase 1B (Homo sapiens) (UniProt Q9Y463). Nature of the series: Inhibition of DYRK1B at 10 uM.
For series [27], the target named is Serine/threonine-protein kinase 3 (Homo sapiens) (UniProt Q13188). The series is described as follows: Inhibition of STK3 at 10 uM.
Series [28] concerns the target Tyrosine-protein kinase JAK1 (Homo sapiens) (UniProt P23458). Nature of the series: Inhibition of JAK1 at 10 uM.
Series [29] deals with Serine/threonine-protein kinase PAK 4 (Homo sapiens) (UniProt O96013). The series is described as follows: Inhibition of PAK4 at 10 uM.
Series [30] concerns RAF proto-oncogene serine/threonine-protein kinase (Homo sapiens), P04049 [Y340D,Y341D]. Nature of the series: Inhibition of RAF1 Y340D/Y341D mutant at 10 uM.
In series [31] the target is Tyrosine-protein kinase Lck (Homo sapiens) (UniProt P06239). The series is described as follows: Inhibition of LCK at 10 uM.
Series [32] addresses Serine/threonine-protein kinase PLK2 (Homo sapiens) (UniProt Q9NYY3). Nature of the series: Inhibition of PLK2 at 10 uM.
Series [33] deals with Tyrosine-protein kinase ABL1 (Homo sapiens) (UniProt P00519). Nature of the series: Inhibition of ABL1 at 10 uM.
Series [34] deals with Proto-oncogene tyrosine-protein kinase receptor Ret (Homo sapiens) (UniProt P07949). Nature of the series: Inhibition of RET at 10 uM.
Series [35] deals with Receptor-interacting serine/threonine-protein kinase 2 (Homo sapiens) (UniProt O43353). The series is described as follows: Inhibition of RIPK2 at 10 uM.
In series [36] the target is Serine/threonine-protein kinase PLK1 (Homo sapiens) (UniProt P53350). Nature of the series: Inhibition of PLK1 at 10 uM.
Series [37] deals with Platelet-derived growth factor receptor alpha (Homo sapiens) (UniProt P16234). The series is described as follows: Inhibition of PDGFRA at 10 uM.
In series [38] the target is Cyclin-dependent kinase 2/cyclin A (Homo sapiens) (UniProt P24941+P20248+P78396). Nature of the series: Inhibition of CDK2/cyclin A at 10 uM. The series is classed as protein-complex assay.
Series [39] has as its target PI3-kinase p110-alpha/p85-alpha (Homo sapiens) (UniProt P27986+P42336). Nature of the series: Inhibition of PIK3CA/PIK3R1 at 10 uM. The series is classed as protein-complex assay.
Series [40] addresses Receptor tyrosine-protein kinase erbB-4 (Homo sapiens) (UniProt Q15303). The series is described as follows: Inhibition of ERBB4 at 10 uM.
Series [41] deals with Receptor-type tyrosine-protein kinase FLT3 (Homo sapiens) (UniProt P36888). The series is described as follows: Inhibition of FLT3 at 10 uM.
The target of series [42] is Cyclin-dependent kinase 5/CDK5 activator 1 (Homo sapiens) (UniProt Q00535+Q15078). Nature of the series: Inhibition of CDK5/p25 at 10 uM. In kind it is protein-complex assay.
Series [43] deals with T1, Mitogen-activated protein kinase 1. The series is described as follows: Inhibition of MAPK1 at 10 uM.
Series [44] concerns the target Dual specificity protein kinase TTK (Homo sapiens) (UniProt P33981). The series is described as follows: Inhibition of TTK at 10 uM.
The target in series [45] is Serine/threonine-protein kinase MARK2 (Homo sapiens) (UniProt Q7KZI7). Nature of the series: Inhibition of MARK2 at 10 uM.

T1 sequence (P28482 whole entry): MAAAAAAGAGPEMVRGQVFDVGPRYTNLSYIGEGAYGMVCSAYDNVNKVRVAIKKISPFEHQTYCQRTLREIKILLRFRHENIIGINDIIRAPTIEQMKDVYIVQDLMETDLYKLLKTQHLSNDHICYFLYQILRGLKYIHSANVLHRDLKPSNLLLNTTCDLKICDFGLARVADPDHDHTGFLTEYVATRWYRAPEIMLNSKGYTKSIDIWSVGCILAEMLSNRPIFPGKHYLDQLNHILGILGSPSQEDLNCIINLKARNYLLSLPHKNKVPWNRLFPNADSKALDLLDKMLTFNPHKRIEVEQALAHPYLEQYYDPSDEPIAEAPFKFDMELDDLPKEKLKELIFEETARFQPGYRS
T2 sequence (P53779 whole entry): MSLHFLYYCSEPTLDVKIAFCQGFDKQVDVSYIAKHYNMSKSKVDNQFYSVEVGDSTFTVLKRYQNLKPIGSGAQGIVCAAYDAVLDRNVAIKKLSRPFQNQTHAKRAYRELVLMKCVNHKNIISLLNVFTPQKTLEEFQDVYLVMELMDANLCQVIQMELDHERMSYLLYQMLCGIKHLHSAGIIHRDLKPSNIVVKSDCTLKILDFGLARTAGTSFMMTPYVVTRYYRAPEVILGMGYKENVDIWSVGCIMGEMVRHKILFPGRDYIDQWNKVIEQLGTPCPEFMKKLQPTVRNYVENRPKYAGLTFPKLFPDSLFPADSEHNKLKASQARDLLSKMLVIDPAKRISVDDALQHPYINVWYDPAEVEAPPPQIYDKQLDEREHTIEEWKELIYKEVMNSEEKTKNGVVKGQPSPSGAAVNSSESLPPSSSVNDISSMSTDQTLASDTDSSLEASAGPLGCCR
Chain of Mitogen-activated protein kinase 14 (Q16539 whole entry): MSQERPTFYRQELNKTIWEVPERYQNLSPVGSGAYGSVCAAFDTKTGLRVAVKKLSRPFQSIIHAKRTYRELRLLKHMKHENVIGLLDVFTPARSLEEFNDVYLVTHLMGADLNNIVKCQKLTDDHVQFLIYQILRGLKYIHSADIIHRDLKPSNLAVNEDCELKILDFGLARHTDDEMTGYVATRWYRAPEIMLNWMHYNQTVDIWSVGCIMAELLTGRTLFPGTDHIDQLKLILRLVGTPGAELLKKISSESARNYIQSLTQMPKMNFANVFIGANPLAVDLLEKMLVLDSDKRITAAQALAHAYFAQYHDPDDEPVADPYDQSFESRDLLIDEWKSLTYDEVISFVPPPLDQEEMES
Chain of Mitogen-activated protein kinase 8 (P45983 whole entry): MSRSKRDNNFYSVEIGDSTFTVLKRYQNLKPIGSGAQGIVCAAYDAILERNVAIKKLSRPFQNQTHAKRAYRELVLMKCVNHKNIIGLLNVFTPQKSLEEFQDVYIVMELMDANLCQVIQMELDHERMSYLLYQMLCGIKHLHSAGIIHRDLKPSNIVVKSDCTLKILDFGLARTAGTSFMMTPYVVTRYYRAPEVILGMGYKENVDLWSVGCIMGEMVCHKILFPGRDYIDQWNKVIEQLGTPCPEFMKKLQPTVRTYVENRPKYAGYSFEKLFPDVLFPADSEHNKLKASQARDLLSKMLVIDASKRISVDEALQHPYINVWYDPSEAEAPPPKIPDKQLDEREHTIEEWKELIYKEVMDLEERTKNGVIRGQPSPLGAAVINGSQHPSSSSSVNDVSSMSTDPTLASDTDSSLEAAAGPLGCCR
Chain of Mitogen-activated protein kinase 9 (P45984 whole entry): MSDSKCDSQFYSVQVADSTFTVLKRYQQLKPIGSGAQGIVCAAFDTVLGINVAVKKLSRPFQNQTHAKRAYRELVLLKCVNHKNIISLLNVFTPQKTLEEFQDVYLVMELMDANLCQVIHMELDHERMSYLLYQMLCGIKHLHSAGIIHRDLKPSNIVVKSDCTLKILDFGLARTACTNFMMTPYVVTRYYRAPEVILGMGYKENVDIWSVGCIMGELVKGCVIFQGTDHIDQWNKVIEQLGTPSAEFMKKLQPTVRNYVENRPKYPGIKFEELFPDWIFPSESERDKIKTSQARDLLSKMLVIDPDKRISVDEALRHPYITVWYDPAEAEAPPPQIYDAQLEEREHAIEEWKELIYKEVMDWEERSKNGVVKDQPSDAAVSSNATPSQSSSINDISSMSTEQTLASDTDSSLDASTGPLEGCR
Chain of Dual specificity tyrosine-phosphorylation-regulated kinase 1B (Homo sapiens) (Q9Y463 whole entry, looked up): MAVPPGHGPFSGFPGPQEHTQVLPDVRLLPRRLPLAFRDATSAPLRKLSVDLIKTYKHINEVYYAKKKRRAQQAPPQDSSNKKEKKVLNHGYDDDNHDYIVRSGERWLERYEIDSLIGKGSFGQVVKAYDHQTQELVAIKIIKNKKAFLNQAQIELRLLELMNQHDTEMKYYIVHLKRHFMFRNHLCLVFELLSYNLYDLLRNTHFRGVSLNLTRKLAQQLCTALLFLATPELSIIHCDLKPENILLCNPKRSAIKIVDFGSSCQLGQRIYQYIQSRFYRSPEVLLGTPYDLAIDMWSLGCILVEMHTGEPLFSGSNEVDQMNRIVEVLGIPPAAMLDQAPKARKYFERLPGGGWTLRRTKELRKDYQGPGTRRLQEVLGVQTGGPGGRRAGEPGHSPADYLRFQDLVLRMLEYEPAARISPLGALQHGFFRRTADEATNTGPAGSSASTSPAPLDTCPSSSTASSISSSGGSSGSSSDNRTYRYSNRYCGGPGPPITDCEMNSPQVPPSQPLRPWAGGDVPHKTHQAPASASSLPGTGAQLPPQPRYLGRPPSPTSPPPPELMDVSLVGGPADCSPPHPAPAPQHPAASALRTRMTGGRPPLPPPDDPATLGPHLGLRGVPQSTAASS
Chain of Platelet-derived growth factor receptor alpha (Homo sapiens) (P16234 whole entry): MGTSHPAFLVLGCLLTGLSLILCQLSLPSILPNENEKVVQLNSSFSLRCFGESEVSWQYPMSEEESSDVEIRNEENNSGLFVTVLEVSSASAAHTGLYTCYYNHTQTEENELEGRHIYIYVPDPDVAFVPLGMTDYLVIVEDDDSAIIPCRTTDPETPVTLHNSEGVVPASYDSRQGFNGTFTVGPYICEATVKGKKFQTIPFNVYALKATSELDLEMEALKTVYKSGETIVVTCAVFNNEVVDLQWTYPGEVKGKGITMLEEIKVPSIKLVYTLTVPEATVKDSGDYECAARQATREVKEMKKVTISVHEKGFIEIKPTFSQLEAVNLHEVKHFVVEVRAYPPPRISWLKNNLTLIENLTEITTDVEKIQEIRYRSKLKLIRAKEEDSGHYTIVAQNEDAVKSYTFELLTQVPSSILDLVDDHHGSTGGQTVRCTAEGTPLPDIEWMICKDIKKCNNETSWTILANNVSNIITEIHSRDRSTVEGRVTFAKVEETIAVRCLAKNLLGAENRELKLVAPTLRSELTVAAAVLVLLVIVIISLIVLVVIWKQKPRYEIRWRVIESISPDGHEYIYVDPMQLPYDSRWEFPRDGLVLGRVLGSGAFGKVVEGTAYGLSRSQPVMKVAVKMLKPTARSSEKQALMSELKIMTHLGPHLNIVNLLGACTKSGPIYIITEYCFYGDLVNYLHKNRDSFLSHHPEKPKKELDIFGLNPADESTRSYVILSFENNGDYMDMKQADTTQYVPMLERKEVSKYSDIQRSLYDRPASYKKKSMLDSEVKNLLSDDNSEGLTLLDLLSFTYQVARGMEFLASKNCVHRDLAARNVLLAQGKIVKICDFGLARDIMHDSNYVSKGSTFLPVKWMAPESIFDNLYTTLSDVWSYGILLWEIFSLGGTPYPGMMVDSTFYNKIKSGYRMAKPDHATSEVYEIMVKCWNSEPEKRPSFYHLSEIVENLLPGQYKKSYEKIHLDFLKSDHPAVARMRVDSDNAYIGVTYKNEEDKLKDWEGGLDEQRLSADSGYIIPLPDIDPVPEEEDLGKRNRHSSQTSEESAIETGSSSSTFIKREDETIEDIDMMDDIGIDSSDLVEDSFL
Chain of Dual specificity protein kinase CLK1 (Homo sapiens) (P49759 whole entry, looked up): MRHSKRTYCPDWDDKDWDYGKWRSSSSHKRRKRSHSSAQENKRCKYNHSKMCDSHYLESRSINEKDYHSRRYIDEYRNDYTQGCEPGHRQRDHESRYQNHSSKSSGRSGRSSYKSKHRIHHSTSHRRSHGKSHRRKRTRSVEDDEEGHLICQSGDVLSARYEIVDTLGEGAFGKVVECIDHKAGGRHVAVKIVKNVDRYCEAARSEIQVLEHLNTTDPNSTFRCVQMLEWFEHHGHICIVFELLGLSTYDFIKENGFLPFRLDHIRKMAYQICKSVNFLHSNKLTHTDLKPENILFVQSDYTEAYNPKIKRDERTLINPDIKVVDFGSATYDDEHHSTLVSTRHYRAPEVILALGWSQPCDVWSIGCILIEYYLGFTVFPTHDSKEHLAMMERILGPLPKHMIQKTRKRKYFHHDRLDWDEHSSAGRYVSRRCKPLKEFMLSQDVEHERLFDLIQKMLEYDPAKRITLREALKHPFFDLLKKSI
Chain of Cyclin-dependent kinase 5/CDK5 activator 1 (Homo sapiens) (Q00535 whole entry): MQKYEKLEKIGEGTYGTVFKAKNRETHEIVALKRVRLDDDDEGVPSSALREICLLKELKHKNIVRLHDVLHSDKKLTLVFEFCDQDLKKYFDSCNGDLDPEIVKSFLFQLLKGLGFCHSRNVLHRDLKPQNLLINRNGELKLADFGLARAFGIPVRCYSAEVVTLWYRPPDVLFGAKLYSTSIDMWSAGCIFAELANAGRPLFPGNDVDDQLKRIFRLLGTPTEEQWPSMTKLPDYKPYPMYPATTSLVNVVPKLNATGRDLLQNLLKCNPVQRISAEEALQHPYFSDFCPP
Chain of Cyclin-dependent kinase 5/CDK5 activator 1 (Homo sapiens) (Q15078 99-307 partner limits assumed): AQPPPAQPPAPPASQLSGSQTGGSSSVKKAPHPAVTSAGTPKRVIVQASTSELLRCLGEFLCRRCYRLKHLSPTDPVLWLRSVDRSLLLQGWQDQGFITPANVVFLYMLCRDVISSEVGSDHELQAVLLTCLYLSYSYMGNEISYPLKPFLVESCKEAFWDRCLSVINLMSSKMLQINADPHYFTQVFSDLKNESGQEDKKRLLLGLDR

By IC50 is commonly meant the concentration needed to halve the response being measured. `O=C(Cc1cccc2cnccc12)Nc1scnc1-c1ncn[nH]1`: the IC50 is 2600 nM in [1]; greater than 50000 nM in series [2]; 24000 nM in series [5]; 820 nM in series [6]; 710 nM in [7]. Besides, the remaining at 0.5 h stood at 14% in series [3] and 15% in [4]. In the series with MDCK, the Ratio was found to be 5.

Regarding `O=C(Cc1cccc2cnccc12)Nc1scnc1-c1cnccn1`, the IC50 in [1] is 2000 nM; in [2], greater than 50000 nM; in series [5], greater than 50000 nM; in series [6] it was 470 nM; in [7] it was 410 nM. Also, the remaining at 0.5 h in series [3] was determined as 2%; in series [4], 3%. Further, the Ratio in the series with MDCK amounted to 0.73.

`COC(=O)c1ncsc1NC(=O)Cc1cccc2cnccc12`: the IC50 in series [1] is 5300 nM; in [2], greater than 50000 nM; in series [5] it was greater than 50000 nM; in series [6], 1600 nM; in [7] it was 1700 nM. Also, the results for the remaining at 0.5 h in [3] and in [4] were 41% and 11%, respectively. In addition, in the series on MDCK, the Ratio is 0.8.

Turning to `COc1ccc(CC(=O)Nc2ccsc2-c2cn(C)cn2)cc1`, the IC50 was greater than 50000 nM in [1]; greater than 50000 nM in series [2]; greater than 50000 nM in [5]; 31000 nM in series [6]; 23900 nM in series [7]. Besides, the remaining at 0.5 h was determined as 49% in series [3] and 1% in series [4]. In the series on MDR1, the Papp A→B at 2 h worked out at 7 ×10⁻⁶ cm/s.

By solubility is commonly meant the concentration that dissolves in the medium under given conditions. Turning to `O=C(Cc1cccc2cnccc12)Nc1ccsc1-c1cscn1`, the IC50 in [1] is 940 nM; in [2], greater than 50000 nM; in series [5] it was greater than 50000 nM; in series [6] it was 160 nM; in series [7], 140 nM. For the same molecule, the figures for the remaining at 0.5 h in series [3] and in series [4] were 4% and 1%, respectively. Further, the Ratio in the series with MDCK was 1.1. For the same molecule, the Papp A→B at 2 h in the series on MDR1 was found to be 26.1 ×10⁻⁶ cm/s. For the same molecule, the solubility in series [8] amounted to 90 µM.

For the molecule `O=C(Cc1cccc2ncccc12)Nc1ccsc1-c1nnc[nH]1`, the IC50 in series [1] was 710 nM; in series [5], greater than 50000 nM; in series [6] it was 560 nM; in [7], 270 nM. Moreover, the remaining at 0.5 h in series [3] stood at 67%; in series [4] it was 23%. In the series with MDCK, the Ratio is reported as 4.2. In addition, in the series with MDR1, the Papp A→B at 2 h came out at 6 ×10⁻⁶ cm/s. In series [8], the solubility is greater than 100 µM.

Take `O=C(Cc1cccc2cnccc12)Nc1scnc1-c1cscn1`: the half-maximal inhibitory concentration (IC50) in series [1] is 470 nM; in series [2] it was greater than 50000 nM; in series [5], greater than 50000 nM; in series [6], 77 nM; in [7], 48 nM. In addition, the Inihibition was 6% in series [9]; 3% in [10]; 18% in [11]; 69% in [12]; 17% in series [13]; 2% in [14]. Also, the Inihibition in series [15] is 13%; in [16], 4%; in series [17], 7%; in [18] it was 9%; in [19] it was 3%; in series [20], 33%. The Inihibition in series [21] is 27%; in series [22], 6%; in series [23], 9%; in [24], 14%; in [25], 8%; in series [26], 21%. Also, the Inihibition in series [27] was 5%; in [28] it was 4%; in series [29], -4%; in series [30], 5%; in series [31], 6%; in series [32] it was 24%. The Inihibition was determined as 7% in [33]; 21% in series [34]; 16% in series [35]; 8% in series [36]; 7% in series [37]; 9% in series [38]. The Inihibition in series [39] turned out to be 31%; in series [40], 4%; in series [41] it was 37%; in series [42] it was 9%; in [43] it was 16%; in [44], 85%. Also, the Inihibition in series [45] turned out to be 8%. The remaining at 0.5 h came out at 79% in [3] and 50% in series [4]. Moreover, the Ratio with MDCK came to 1.9.

Values taken from ChEMBL document CHEMBL1287787, “Design and synthesis of disubstituted thiophene and thiazole based inhibitors of JNK” (Bioorg Med Chem Lett, 2010).
